In the library only some 2.6% were active in any assay of this set; here they are far more common.
VLA-4 inh = inhibition in a human VLA-4 binding assay. P13612. inhibition, % (about 7 µM as worked out from the volumes in the protocol). hit rate 0.2% among 330,000. VLA-4 expressing cells, ligand binding flow cytometry; in the data active = inhibition above about 50%
Platelet DG rel = platelet dense granule release activity. human platelet-rich plasma, SFLLRN dense granule ATP release, luminescence. inhibition, %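 (compounds screened at 7.5 µM in platelet-rich plasma)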. hit rate 0.22% among 300,000;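 active = mean replicate score, as percent of positive control, at or above 50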
TAAR1 antagonist = antagonists of human TAAR1; Q96RJ0; CHO RD-HGA16 TAAR1, Fluo-8 calcium fluorescence, antagonist; inhibition, % at 3 µM; hit rate 1.5% among 360,000;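 active = inhibition above a per-plate cutoff, the mean inhibition of test compounds on that plate plus 3 SD, cut at about 49% in these data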;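 also: 0% = DMSO plus EC80 beta-PEA response and 100% = DMSO alone without agonist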
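Assay system: RD-HGA16 CHO cells with stable hTAAR1 and Gα16 / Reagent: EC80 β-phenethylamine stimulus / Doses: 3 µM, single point / Timing: dye loading 75 min at 37 °C, then 30 min room temperature / Measured by: Fluo-8 intracellular calcium dye fluorescence, real-time kinetic reads / Controls: vehicle wells and EC80 agonist wells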
TAAR1 ag = human TAAR1 agonism. CHO RD-HGA16 TAAR1, Fluo-8 calcium fluorescence; vehicle wells 0%, saturating PEA agonist 100%. hit rate 0.99% among 360,000. activation, % at 3 µM. Q96RJ0;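 active = activation above the mean activation of all test compounds in the run plus 3 SD, cut at about 38% in these data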
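Assay system – CHO-derived RD-HGA16 cells with stable Gα16 and human TAAR1 · Compound dosing – one-point dosing at 3 µM (nominal) · Incubation – 17-24 h seeding, 75 min 37 °C dye, 30 min RT · Measured by – kinetic Fluo-8 calcium fluorescence · Control set – DMSO vehicle as 0%, PEA at EC100 as 100% · Repeats – single well for each compound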
Rce1 inh = yeast Ras-converting enzyme inhibition | Q03530 | yeast membranes, quenched prenylated peptide cleavage fluorescence | calls only | hit rate 0.27% among 290,000 | AID 2563;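 active = fall in fluorescence gain of 50% or more versus controls, with final raw signal at or below 3038400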;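 also: plate controls were neutral control wells for no effect and wells lacking membranes for full effect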
TAAR1 ag conf = confirmation of human TAAR1 agonists | CHO RD-HGA16 TAAR1, Fluo-8 calcium fluorescence; scaled: DMSO 0%, maximal phenethylamine 100% | activation, % at 3 µM | shares compounds with TAAR1 ag | hit rate 82% among 2,400;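 active = activation above a cutoff set at the run's mean compound activation plus 3 SD, cut at about 39% in these data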
Ga16 ag counter = nonselective agonist in parental cells, TAAR1 agonist counter-screen | shares compounds with TAAR1 ag | CHO-Ga16 parental, Fluo-8 calcium fluorescence; normalized to maximal ATP response, DMSO zero | activation, % at 3 µM | hit rate 50% among 2,400 | AID 651787;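 active = activation above the run cutoff, the mean activation over all tested wells plus 3 SD, cut at about 12% in these data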;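 also: 0% = DMSO wells and 100% = maximal ATP response on the peak over basal ratio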
TAAR1 desens = counter-screen for human TAAR1 agonists: agonists that desensitize TAAR1. shares compounds with TAAR1 ag. CHO RD-HGA16 hTAAR1, Fluo-8 calcium, beta-PEA response inhibition. inhibition, % at 3 µM. hit rate 46% among 2,400. AID 651951;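 active = inhibition above the run cutoff, the mean inhibition of all test compounds plus 3 SD, cut at about 49% in these data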;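 also: beta-PEA stimulus applied at its EC80; loss of beta-PEA calcium signal after compound pretreatment read as receptor desensitization; 0% = DMSO with beta-PEA at EC80 and 100% = DMSO alone without agonist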
Ga16 nonsel ant = nonselective Ga16 antagonist in TAAR1 agonist counter-screen. AID 651952. hit rate 39% among 2,400. inhibition, % at 3 µM. CHO-Ga16 ATP-induced calcium, Fluo-8 fluorescence. shares compounds with TAAR1 ag;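 active = inhibition above the plate's mean compound inhibition plus 3 SD, computed per plate, cut at about 22% in these data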;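 also: 0% = EC80 ATP with DMSO and 100% = DMSO wells without ATP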
An asterisk follows results filed as active; i = inactive; . = no result shown.

SMILES	VLA-4 inh	Platelet DG rel	TAAR1 antagonist	TAAR1 ag	Rce1 inh	TAAR1 ag conf	Ga16 ag counter	TAAR1 desens	Ga16 nonsel ant
CC1(c2ccccc2)NC(=O)N(CC(=O)N2CCc3ccccc32)C1=O (stereo not drawn)	.	.	-27	48*	.	17	9	-1	9
CCN1CCc2nc3sc(C(=O)N4CCc5ccccc5C4)c(N)c3cc2C1	-11	-3	14	80*	i	67*	4	12	13
CCN=C1NC(c2ccc(C(F)(F)F)cc2)C(C(=O)OC)=C(C)N1Cc1cccc(C(F)(F)F)c1 (stereo not drawn)	.	.	45	46*	.	53*	28*	45	45*
Cc1cc(C)nc(Nc2nc(C(N)Cc3ccccc3)cs2)n1 (stereo not drawn)	.	.	-2	9	.	.	.	.	.
O=c1c2nnn(-c3ccc(Cl)cc3)c2ncn1Cc1ccccn1	-4	-21	86*	476*	i	5	3	2	12
CCCc1cc(C(=O)O)c2ccccc2n1	-3	8	.	.	i	.	.	.	.
CCOC(=O)c1cnn(-c2nc(SC)nc3sc4c(c23)CCCC4)c1N	-12	-10	84*	85*	i	13	15*	31	40*
N#Cc1ccccc1NC(=O)CC1c2ccccc2Oc2ccccc21	11	7	81*	67*	i	106*	52*	100*	58*
NC(=O)c1cc([N+](=O)[O-])ccc1NCCN1C(=O)c2ccccc2C1=O	-7	-2	.	.	i	.	.	.	.
COc1ccc(NC2CCCN(C(=O)CCOc3ccccc3)C2)cc1 (stereo not drawn)	11	0	-3	0	i	.	.	.	.
S=c1[nH]ccn1CCc1ccccc1	6	4	4	62*	i	64*	0	36	1
CCOC(=O)N1CCN(CC(O)COc2ccc(OC)cc2C(C)(C)C)CC1 (stereo not drawn)	-8	11	3	6	i	.	.	.	.
Fc1ccccc1/C=N/Nc1ncnc2ccccc12	0	17	-5	4	i	.	.	.	.
CCCC[C@@H]1CNCCN1CCc1cccc(F)c1	7	-2	2	62*	i	75*	9	46	10
C(=N\Nc1nc(-c2ccccc2)cs1)/c1ccncc1	-86	1	1	3	i	.	.	.	.
COc1cccc(Nc2nc(C(N)C3CCCCC3)cs2)n1 (stereo not drawn)	.	.	15	53*	.	47*	18*	28	23*
CCCN(CC(=O)Nc1ccccc1OC)C(=O)c1cc(-c2ccccc2)nn1-c1ccccc1	-2	.	34	-1	.	.	.	.	.
Cc1cccc(Nc2cc(C)c3c(O)cccc3n2)c1C	4	-21	82*	94*	i	96*	22*	92*	17
Cc1ccc2[nH]c(=O)c(CN(CCc3ccccc3)C(c3nnnn3Cc3ccco3)C(C)C)cc2c1 (stereo not drawn)	-2	1	3	71*	i	62*	0	18	6
Cc1cc(C(=O)CCC(=O)NC(C)c2ccc(S(N)(=O)=O)cc2)c(C)s1 (stereo not drawn)	6	1	4	0	i	.	.	.	.
COc1ccc(OC(=O)NCCc2ccccc2)cc1	8	-2	-23	57*	i	84*	4	73*	10
Cc1cccc(C(=O)NNC(=O)C2CC2)c1	2	1	-13	5	.	.	.	.	.
CC(OC(=O)c1cc2sccc2n1C)C(=O)NCc1ccc(F)cc1 (stereo not drawn)	4	1	51*	50*	i	18	17*	4	10
Clc1ccc(/C=N/Nc2ncnc3ccccc23)cc1Cl	21	-7	14	45*	i	19	13*	14	-2
COc1cc(/C=C2\SC(=Nc3ccccc3)N(CCc3c[nH]c4ccccc34)C2=O)ccc1OC(C)C(=O)O (stereo not drawn)	-4	6	13	0	i	.	.	.	.
SMILES	VLA-4 inh	Platelet DG rel	TAAR1 antagonist	TAAR1 ag	Rce1 inh	TAAR1 ag conf	Ga16 ag counter	TAAR1 desens	Ga16 nonsel ant
COc1ccc(NC(=O)c2c[nH]n3c(=O)cc(C4CCN(C(=O)OC(C)(C)C)CC4)nc23)cc1Cl	12	2	-6	-1	i	.	.	.	.
O=C(NC1CCCC1)C(c1ccncc1)N(Cc1ccccc1)C(=O)Cc1cccs1 (stereo not drawn)	1	3	-11	10	i	.	.	.	.
O=C(NCCc1ccccc1)C(=O)NCC1OCCCN1S(=O)(=O)c1cccs1 (stereo not drawn)	1	-3	41	68*	i	97*	16*	74*	11
COCCN1C(=O)CCC1(C)C(=O)Nc1c(C)cccc1C (stereo not drawn)	.	.	-23	2	.	.	.	.	.
Cc1ccc(NC(=O)CCc2nc3sc4c(c3c(=O)[nH]2)CCCC4)c(Br)c1	-10	-6	.	.	i	.	.	.	.
CC(C)OC(=O)CN1C(=O)S/C(=C/c2ccc(N3CCCCC3)o2)C1=O	-197	4	65*	63*	i	53*	55*	59*	64*
c1ccc(CC2=NCCN2)cc1	12	-3	63*	75*	i	92*	0	76*	6
CCN=C1NC(c2ccc(F)cc2)C(C(=O)OC)=C(C)N1Cc1cccc(C(F)(F)F)c1 (stereo not drawn)	.	.	95*	92*	.	71*	39*	76*	57*
CCCCC(=O)Nc1ccc(C(=O)Nc2ccc(OC)cc2[N+](=O)[O-])cc1	10	16	76*	99*	i	18	4	26	20
O=C(O)Cc1c(O)ccc2ccccc12	-2	-3	15	8	i	.	.	.	.
Cn1c(OCC2CCCO2)nc2cc(-c3ccccc3)sc2c1=O (stereo not drawn)	.	.	8	2	.	.	.	.	.
O=C1NCCN1CCNc1nc(NCc2ccccc2)nc2ccsc12	.	.	100*	89*	.	95*	66*	106*	93*
CC1(C)CC(=O)C(C(C2=C(O)CC(C)(C)CC2=O)c2ccc(Br)s2)C(=O)C1 (stereo not drawn)	18	12	19	51*	i	22	34*	42	27*
O=c1[nH]c(COc2ccc(Br)cc2Cl)nc2ccccc12	11	10	-20	6	i	.	.	.	.
CCOc1ccc(NC(=O)C2CC(=O)N(CC)C(=Nc3ccc4c(c3)OCO4)S2)cc1 (stereo not drawn)	2	-17	48	12	i	.	.	.	.
COc1ccc(N(CC(=O)Nc2c(C)n(C)n(-c3ccccc3)c2=O)S(=O)(=O)c2ccc(C)cc2)cc1OC	1	2	-4	-2	i	.	.	.	.

Screening data (PubChem)
